Compound activity: PubChem BioAssay, The Scripps Research Institute Molecular Screening Center
Shown are actives, neighbours in structure and some others; about 1.3% of the full set was active somewhere.
Tn6 DDE FP = DD(E)-Tn6 binding inhibition, primary FP screen | Fibrin DD(E) TRITC-Tn6 fluorescence polarization displacement | inhibition, % at 8.3 µM | actives 0.21% (n = 370,000);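 active = inhibition above a per-campaign cutoff: mean of compounds within control limits plus 3 SD, cut at about 15% in these data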;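 also: 0% = median of all compound wells on the plate and 100% = blocking peptide control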
ABHD4 inh = inhibits mouse alpha/beta hydrolase domain 4; Q8VD66; purified mABHD4, FP-Rh probe fluorescence polarization; inhibition, % at 8.92 µM; actives 0.54% (n = 370,000); AID 720543;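 active = inhibition exceeding the mean over every tested compound plus 3 SD, cut at about 30% in these data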;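 also: 0% = plate median of compound wells and 100% = S159A mutant with DMSO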
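Test system: mABHD4 protein; Read-out basis: % inhibition; Incubation: 45 min + 60 min at 25 °C; Repeats: single replicate; Technique: fluorescence polarization with parallel and perpendicular emission, 525/598 nm; Compound: 8.92 µM, single dose; Benchmarks: full inhibition S159A mutant plus DMSO, zero as sample-well median.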
TCR-CD3 inh = blocks the human TCR-CD3 interaction | TAMRA-labeled TCR probe fluorescence, biochemical | actives 0.37% (n = 360,000) | inhibition, % at 9.4 µM;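 also: recombinant mutant TCR 2C K166C tagged with TAMRA read by polarization; 0% = receptor in buffer alone and 100% = receptor with positive control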
HTRA1 inh = inhibitors of human serine peptidase HTRA1. Q92743. recombinant HTRA1, FP-rhodamine activity-based probe, fluorescence polarization. inhibition, % at 5.96 µM. actives 0.5% (n = 340,000). AID 504803; in the data active = inhibition above about 36%;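 also: 0% = enzyme with DMSO and 100% = wells lacking enzyme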
Target sequence (Q92743 whole entry, looked up): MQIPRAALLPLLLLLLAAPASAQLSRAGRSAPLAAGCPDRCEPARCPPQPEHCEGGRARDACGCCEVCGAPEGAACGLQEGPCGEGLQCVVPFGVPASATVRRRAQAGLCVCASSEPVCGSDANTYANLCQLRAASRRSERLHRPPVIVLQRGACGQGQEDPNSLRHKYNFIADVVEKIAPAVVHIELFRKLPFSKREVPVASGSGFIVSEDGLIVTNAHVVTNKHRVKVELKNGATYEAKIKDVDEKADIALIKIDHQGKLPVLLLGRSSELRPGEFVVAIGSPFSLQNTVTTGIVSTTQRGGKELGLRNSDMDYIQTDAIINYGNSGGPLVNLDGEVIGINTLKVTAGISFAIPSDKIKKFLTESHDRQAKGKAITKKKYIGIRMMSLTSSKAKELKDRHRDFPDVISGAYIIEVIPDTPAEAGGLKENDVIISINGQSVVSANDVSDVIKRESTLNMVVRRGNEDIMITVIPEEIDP
Tn7 DDE FP = DD(E)-Tn7 binding inhibition, primary FP screen | FP displacement of FITC-Tn7 peptide from fibrin DD(E); 0% = median of compound wells per plate | inhibition, % at 8.3 µM | actives 0.13% (n = 370,000) | AID 720508;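 active = inhibition above the mean of compounds falling within the control limits plus 3 SD of them, cut at about 14% in these data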;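 also: 0% = plate median of compound wells and 100% = 10 µM Aha-Tn7 peptide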
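Test system: human clot-derived fibrin DD(E) complex / Quantity: 2 µM final DD(E) protein / Incubation: 10 min plus 3 h, room temperature / Measured by: fluorescence polarization / Benchmarks: high control of 10 µM Aha-Tn7 peptide / Replicates: singlicate testing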
HTRA1 conf = HTRA1 (human) inhibition, confirmation | recombinant HTRA1, FP-rhodamine activity-based probe, fluorescence polarization | inhibition, % at 5.96 µM | shares compounds with HTRA1 inh | actives 66% (n = 1,600);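 active = mean inhibition over three repeats above a set limit taken from the earlier primary screen, cut at about 37% in these data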;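 also: 0% = HTRA1 with DMSO and 100% = wells lacking HTRA1; inhibitors block probe binding so polarization drops and inhibition rises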
BSA TAMRA ctr = BSA probe counter-screen for TCR-CD3 inhibitors | TAMRA-labeled BSA probe fluorescence counterscreen | shares compounds with TCR-CD3 inh | actives 10% (n = 1,200) | AID 652035 | inhibition, % at 9.4 µM; in the data active = inhibition above about 23%;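 also: 0% = buffer low control and 100% = reference high control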
TCR-CD3 conf = confirmation of human TCR-CD3 interaction inhibitors; inhibition, % at 9.4 µM; TAMRA-labeled TCR probe fluorescence binding assay; shares compounds with TCR-CD3 inh; actives 48% (n = 1,200); AID 652036
DDE Tn7 confirm = DD(E)-Tn7 binding inhibition, FP confirmation | shares compounds with Tn7 DDE FP | actives 5% (n = 460) | FP displacement of TRITC-Tn7 peptide from DD(E); 0% set at plate's compound-well median | inhibition, % at 8.3 µM;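 active = inhibition above the campaign cutoff, the mean of compounds within control limits plus 3 SD, cut at about 14% in these data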;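 also: 100% = median FP of high control wells holding Aha-Tn7 inhibitor peptide; displacers lower polarization since freed probe rises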
Tn7 DDE ctr = counter-screen for inhibitors of Tn7 peptide binding to fibrin DD(E); shares compounds with Tn7 DDE FP; TRITC-Tn7 probe displacement, fluorescence polarization; inhibition, % at 8.3 µM; actives 3% (n = 460);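 active = inhibition above the cutoff, the mean of compounds lying between the control bounds plus 3 SD of those compounds, cut at about 17% in these data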;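 also: 0% = median of compound sample wells and 100% = excess unlabeled Aha-Tn7 peptide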
DDE Tn6 FP ctr = DD(E)-Tn6 binding inhibition, counter-screen. shares compounds with Tn6 DDE FP. Fibrin DD(E), TRITC-Tn6 fluorescence polarization displacement; 0% = median of compound wells, not DMSO. inhibition, % at 8.3 µM. actives 2% (n = 680);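 active = inhibition above the mean of test compounds lying between the control limits plus 3 SD of those, cut at about 14% in these data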;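 also: 0% = median of compound wells and 100% = wells with Aha-Tn7 blocking peptide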
DDE Tn6 confirm = confirmation of inhibitors of Tn6 binding to human fibrin DD(E); FP displacement of TRITC-Tn6 peptide from DD(E); 0% = per-plate median of test wells; shares compounds with Tn6 DDE FP; inhibition, % at 8.3 µM; actives 10% (n = 680);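 active = inhibition above the mean of compounds lying within the control limits plus 3 SD, cut at about 16% in these data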;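 also: 100% = high control wells holding a competing inhibitor peptide at 10 µM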
ABHD4 confirm = ABHD4 (mouse) inhibition, FP confirmation. shares compounds with ABHD4 inh. purified mABHD4, FP-Rh probe fluorescence polarization. inhibition, % at 8.92 µM. actives 55% (n = 1,800). AID 720658;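 active = mean inhibition across replicates above the hit cutoff set in the primary screen, cut at about 30% in these data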;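 also: 0% = wild-type ABHD4 with DMSO and 100% = catalytically dead S159A mutant with DMSO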
An asterisk follows results filed as active; / = no result given; + = active, no number. Rule as the data show it, unless noted: active = inhibition above about 19%; inactive = the rest.

SMILES	Tn6 DDE FP	ABHD4 inh	TCR-CD3 inh	HTRA1 inh	Tn7 DDE FP	HTRA1 conf	ABHD4 confirm	others
Cc1ccc(S(=O)(=O)NCc2ccncc2)cc1	1	-1	4	0	-3	/	/
CN1/C(=C\C=Nc2ccc3ccccc3c2)C(C)(C)c2ccccc21	/	/	/	-22	/	/	/
Cc1ccc(NC(=O)C2(c3ccc([N+](=O)[O-])cc3)CCCC2)cc1	-7	-7	-1	-21	-4	/	/
Cc1cc2cc(CNC(=O)Nc3ccc(Cl)c(Cl)c3)ccc2n1C	96*	38*	72*	41*	-12	13	-12	BSA TAMRA ctr=3;TCR-CD3 conf=5;DDE Tn6 FP ctr=0;DDE Tn6 confirm=35*
CCc1ccc(/C=C/C(=O)c2cc(Br)ccc(=O)c2O)cc1	-3	38*	-7	67*	1	66*	10
CCN(CC)CCN1C(=O)C(=O)/C(=C(/O)c2c(C)[nH]c(C(=O)OC)c2C)C1c1ccccc1OC (stereo unspecified)	0	1	0	-2	3	/	/
CC1OC(Nc2cccc3ccccc23)C(O)C(O)C1O (stereo unspecified)	-9	36*	-3	43*	10	12	1
CNc1ccc(Br)cc(C(=O)/C=C/c2cccc(OC)c2OC)c1=O	-2	39*	10	39*	-6	32	34*
CC(C)(C)c1ccc(C(=O)N2CCNCC2)cc1	-3	-1	-4	0	-1	/	/
NC(=S)NNc1cccc2cccnc12	-13	32*	19*	46*	-5	27	52*	BSA TAMRA ctr=-5;TCR-CD3 conf=3
Cc1ccc(N2NC(=O)/C(=C\c3cc4c(cc3[N+](=O)[O-])OCO4)C2=O)cc1C	0	47*	-1	63*	-7	37*	47*
COc1cccc2c1C(=O)c1c(O)c3c(c(O)c1C2=O)CC(O)(C(=O)CO)CC3OC1CC(N(C)C)C(O)C(C)O1 (stereo unspecified)	+	79*	148*	68*	16*	66*	61*	BSA TAMRA ctr=167*;TCR-CD3 conf=136*;DDE Tn7 confirm=-7;Tn7 DDE ctr=93*;DDE Tn6 FP ctr=-7;DDE Tn6 confirm=93*
O=C(NNS(=O)(=O)c1ccccc1)c1ccncc1	3	-7	9	-8	-5	/	/
Oc1ccc(C2=Nn3c(nnc3-c3ccco3)SC2)cc1O	-1	43*	22*	44*	0	34	40*
Cn1c(CN2CCCCC2)nc2cc(NC(=O)c3ccccc3Cl)ccc21	-6	-2	2	-4	-3	/	/
CCCCOc1ccc(CN2CCC(O)CC2)cc1	9	4	6	-3	-7	/	/
COc1cc(Sc2ccc(C)cc2)c(OC)cc1N	-6	34*	-7	46*	-5	44*	41*
CN(c1ccc(C(=O)Nc2cccc([N+](=O)[O-])c2)cc1)S(C)(=O)=O	1	-1	5	-4	4	/	/
O=C(NCc1ccc(F)cc1)C(=O)NCC(c1ccco1)N1CCOCC1 (stereo unspecified)	2	7	-2	2	0	/	/
CCN1/C(=C/C=C/c2oc3ccc(-c4ccccc4)cc3[n+]2CC)Oc2ccc(-c3ccccc3)cc21	+	72*	105*	114*	-6	108*	89*	BSA TAMRA ctr=152*;TCR-CD3 conf=58*;DDE Tn6 FP ctr=53*;DDE Tn6 confirm=93*
COC(=O)c1c(C(=O)OC)c2cccc3cc(-c4ccccc4)c4ccc1c4n32	4	36*	10	39*	-2	58*	35*
O=C1Nc2ccccc2O/C1=C\c1c(F)cccc1Cl	3	-6	3	-2	4	/	/
COc1cccc2c1C(=O)c1c(O)c3c(c(O)c1C2=O)C[C@@](O)(C(C)=O)C[C@@H]3O[C@H]1C[C@H](N)[C@H](O)[C@H](C)O1	+	62*	162*	72*	18*	74*	48*	BSA TAMRA ctr=183*;TCR-CD3 conf=150*;DDE Tn7 confirm=-9;Tn7 DDE ctr=93*;DDE Tn6 FP ctr=-9;DDE Tn6 confirm=93*
Cc1ccc(C)n1-c1ccc(N(C)C)cc1	-10	32*	6	38*	-3	40*	7
CN1CCN(C(=O)c2ccc3c(c2)N(Cc2ccccc2)CCS3)CC1	/	/	/	-3	/	/	/
SMILES	Tn6 DDE FP	ABHD4 inh	TCR-CD3 inh	HTRA1 inh	Tn7 DDE FP	HTRA1 conf	ABHD4 confirm	others
COc1ccc(NC(=O)CN(C)C(=O)CCCNC(=O)c2ccc(Cl)cc2)cc1	6	-3	5	0	-11	/	/
Cc1ccccc1OCc1nc(C#N)c(N2CCCC2)o1	2	9	4	8	-3	/	/
Oc1ccc(N=Cc2ccc(OCc3ccccc3)cc2)cc1	7	68*	32*	63*	3	-9	16	BSA TAMRA ctr=4;TCR-CD3 conf=0
O=C1c2cccc3c(O)ccc(c23)C(=O)N1Cc1ccco1	12	49*	41*	44*	56*	38*	45*	BSA TAMRA ctr=67*;TCR-CD3 conf=47*;DDE Tn7 confirm=6;Tn7 DDE ctr=4
Cc1ccc(NC(=O)c2ccc(S(=O)(=O)NCc3cccnc3)cc2)cc1C	6	5	9	-8	4	/	/
Oc1ccc(-c2nc(-c3ccc(O)c(O)c3)cs2)cc1	0	33*	-3	55*	8	55*	32*
O=C(CCN1CCN(c2ccccc2)CC1)NNC(=O)Cc1ccccc1Cl	5	0	-3	0	1	/	/
